Test results from ChEMBL document CHEMBL5058577, “EUbOPEN Chemogenomics Library 2 (Multiplex)” (2022).

Test system: U2OS
Assay: Multiplex assay against U2OS
Format: toxicity, cell-based
Settings: human
How it was run: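 Values for tubulin, mitochondrial-mass and membrane-permeability phenotypes are per cents of cells with healthy nuclei. These cells were identified by CellPathfinder machine-learning gating of live cells that had been stained at seeding with Hoechst33342, BioTracker Green Microtubule Cytoskeleton Dye, MitoTracker Red and Annexin V Alexa Fluor 680 and imaged on a CQ1 microscope at 37°C and 5% CO2 after compound addition. The gating first set Hoechst high-intensity objects apart from normal cells, then split normal cells into healthy, pyknosed or fragmented nuclei, and pyknosed cells into mitotic or apoptotic.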

[1] = 12 h, 1 µM, compound concentration 1 uM, replicate 1
[2] = 12 h, 1 µM, compound concentration 1 uM, replicate 2
[3] = 12 h, 10 µM, compound concentration 10 uM, replicate 1
[4] = 12 h, 10 µM, compound concentration 10 uM, replicate 2
[5] = 24 h, 1 µM, compound concentration 1 uM, replicate 1
[6] = 24 h, 1 µM, compound concentration 1 uM, replicate 2
[7] = 24 h, 10 µM, compound concentration 10 uM, replicate 1
[8] = 24 h, 10 µM, compound concentration 10 uM, replicate 2
[9] = 48 h, 1 µM, compound concentration 1 uM, replicate 1
[10] = 48 h, 1 µM, compound concentration 1 uM, replicate 2
[11] = 48 h, 10 µM, compound concentration 10 uM, replicate 1
[12] = 48 h, 10 µM, compound concentration 10 uM, replicate 2

Compound: CN(C)C/C=C/C(=O)Nc1ccc(C(=O)N2CCCC(Nc3ncc(Cl)c(-c4c[nH]c5ccccc45)n3)C2)cc1 (configuration not stated)
- Population Apoptotic (%) [1]: 77%
- Population Fragmented Nuclei (%) [1]: 31%
- Population Healthy Nuclei (%) [1]: 60%
- Population Hoechst High Intensity Objects (%) [1]: 2%
- Population Membrane Permeable-Phenotype (%) [1]: 5%
- Population Mitochondria Different-Phenotype (%) [1]: 3%
- Population Mitotic Cells (%) [1]: 22%
- Population Normal (%) [1]: 97%
- Population Pyknosed Nuclei (%) [1]: 8%
- Population Tubulin-Different-Phenotype (%) [1]: 4%
- Total Cell Count [1]: 228
- Population Apoptotic (%) [2]: 83%
- Population Fragmented Nuclei (%) [2]: 18%
- Population Healthy Nuclei (%) [2]: 77%
- Population Hoechst High Intensity Objects (%) [2]: 0%
- Population Membrane Permeable-Phenotype (%) [2]: 6%
- Population Mitochondria Different-Phenotype (%) [2]: 5%
- Population Mitotic Cells (%) [2]: 16%
- Population Normal (%) [2]: 99%
- Population Pyknosed Nuclei (%) [2]: 4%
- Population Tubulin-Different-Phenotype (%) [2]: 8%
- Total Cell Count [2]: 139
- Population Apoptotic (%) [3]: 80%
- Population Fragmented Nuclei (%) [3]: 31%
- Population Healthy Nuclei (%) [3]: 47%
- Population Hoechst High Intensity Objects (%) [3]: 5%
- Population Membrane Permeable-Phenotype (%) [3]: 33%
- Population Mitochondria Different-Phenotype (%) [3]: 40%
- Population Mitotic Cells (%) [3]: 20%
- Population Normal (%) [3]: 94%
- Population Pyknosed Nuclei (%) [3]: 20%
- Population Tubulin-Different-Phenotype (%) [3]: 49%
- Total Cell Count [3]: 233
- Population Apoptotic (%) [4]: 75%
- Population Fragmented Nuclei (%) [4]: 25%
- Population Healthy Nuclei (%) [4]: 54%
- Population Hoechst High Intensity Objects (%) [4]: 2%
- Population Membrane Permeable-Phenotype (%) [4]: 23%
- Population Mitochondria Different-Phenotype (%) [4]: 42%
- Population Mitotic Cells (%) [4]: 25%
- Population Normal (%) [4]: 97%
- Population Tubulin-Different-Phenotype (%) [4]: 37%
- Total Cell Count [4]: 121
- Population Apoptotic (%) [5]: 93%
- Population Fragmented Nuclei (%) [5]: 34%
- Population Healthy Nuclei (%) [5]: 53%
- Population Hoechst High Intensity Objects (%) [5]: 2%
- Population Membrane Permeable-Phenotype (%) [5]: 7%
- Population Mitochondria Different-Phenotype (%) [5]: 2%
- Population Mitotic Cells (%) [5]: 6%
- Population Normal (%) [5]: 97%
- Population Pyknosed Nuclei (%) [5]: 11%
- Population Tubulin-Different-Phenotype (%) [5]: 6%
- Total Cell Count [5]: 271
- Population Apoptotic (%) [6]: 100%
- Population Fragmented Nuclei (%) [6]: 21%
- Population Healthy Nuclei (%) [6]: 67%
- Population Hoechst High Intensity Objects (%) [6]: 0%
- Population Membrane Permeable-Phenotype (%) [6]: 8%
- Population Mitotic Cells (%) [6]: 0%
- Population Normal (%) [6]: 99%
- Population Tubulin-Different-Phenotype (%) [6]: 5%
- Total Cell Count [6]: 164
- Population Apoptotic (%) [7]: 87%
- Population Fragmented Nuclei (%) [7]: 39%
- Population Healthy Nuclei (%) [7]: 35%
- Population Hoechst High Intensity Objects (%) [7]: 9%
- Population Membrane Permeable-Phenotype (%) [7]: 22%
- Population Mitochondria Different-Phenotype (%) [7]: 33%
- Population Mitotic Cells (%) [7]: 12%
- Population Normal (%) [7]: 90%
- Population Pyknosed Nuclei (%) [7]: 25%
- Population Tubulin-Different-Phenotype (%) [7]: 29%
- Total Cell Count [7]: 239
- Population Apoptotic (%) [8]: 97%
- Population Fragmented Nuclei (%) [8]: 31%
- Population Hoechst High Intensity Objects (%) [8]: 5%
- Population Membrane Permeable-Phenotype (%) [8]: 21%
- Population Mitochondria Different-Phenotype (%) [8]: 28%
- Population Mitotic Cells (%) [8]: 2%
- Population Normal (%) [8]: 94%
- Population Pyknosed Nuclei (%) [8]: 32%
- Population Tubulin-Different-Phenotype (%) [8]: 17%
- Total Cell Count [8]: 135
- Population Apoptotic (%) [9]: 94%
- Population Fragmented Nuclei (%) [9]: 29%
- Population Healthy Nuclei (%) [9]: 60%
- Population Hoechst High Intensity Objects (%) [9]: 3%
- Population Membrane Permeable-Phenotype (%) [9]: 10%
- Population Mitochondria Different-Phenotype (%) [9]: 3%
- Population Mitotic Cells (%) [9]: 5%
- Population Normal (%) [9]: 96%
- Population Pyknosed Nuclei (%) [9]: 10%
- Population Tubulin-Different-Phenotype (%) [9]: 5%
- Total Cell Count [9]: 339
- Population Apoptotic (%) [10]: 96%
- Population Fragmented Nuclei (%) [10]: 10%
- Population Healthy Nuclei (%) [10]: 77%
- Population Membrane Permeable-Phenotype (%) [10]: 3%
- Population Mitotic Cells (%) [10]: 3%
- Population Pyknosed Nuclei (%) [10]: 12%
- Population Tubulin-Different-Phenotype (%) [10]: 3%
- Total Cell Count [10]: 221
- Population Apoptotic (%) [11]: 100%
- Population Fragmented Nuclei (%) [11]: 50%
- Population Healthy Nuclei (%) [11]: 17%
- Population Hoechst High Intensity Objects (%) [11]: 15%
- Population Membrane Permeable-Phenotype (%) [11]: 47%
- Population Mitochondria Different-Phenotype (%) [11]: 27%
- Population Mitotic Cells (%) [11]: 0%
- Population Normal (%) [11]: 84%
- Population Pyknosed Nuclei (%) [11]: 32%
- Population Tubulin-Different-Phenotype (%) [11]: 38%
- Total Cell Count [11]: 251
- Population Healthy Nuclei (%) [12]: 18%
- Population Hoechst High Intensity Objects (%) [12]: 9%
- Population Membrane Permeable-Phenotype (%) [12]: 26%
- Population Mitochondria Different-Phenotype (%) [12]: 19%
- Population Normal (%) [12]: 90%
- Population Pyknosed Nuclei (%) [12]: 31%
- Population Tubulin-Different-Phenotype (%) [12]: 23%
- Total Cell Count [12]: 157
